Screening data (PubChem)
The list is not random: actives were taken first. Their share in the collection is about 2.3%.
Rpn11 block: Rpn11 (PSMD14) deubiquitinase inhibitors, primary screen, biochemical, fluorescence polarization, uHTS | 26S proteasome non-ATPase regulatory subunit 14 (Homo sapiens), O00487 | human 26S proteasome, Ub4-pepOG fluorescence polarization; 20S core pre-blocked with epoxomicin | inhibition, % at 20 µM | actives 0.59% (n = 360,000) | AID 588493, 2011;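 active = inhibition at 20 µM, scaled to each plate's controls, above about 33%, limit read from the data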
LMPTP inh: LMPTP phosphatase inhibitors, primary screen, biochemical, fluorescence intensity, uHTS; actives 0.22% (n = 360,000); recombinant LMPTP-A, OMFP fluorogenic substrate; inhibition, % at 20 µM; Low molecular weight phosphotyrosine protein phosphatase (Homo sapiens), P24666;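 active = compounds that cut the enzyme signal by at least half of the control window in the single-dose screen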;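 note: plate controls were DMSO wells with enzyme plus substrate for no effect and substrate without enzyme for full effect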
Target sequence (P24666 whole entry, looked up): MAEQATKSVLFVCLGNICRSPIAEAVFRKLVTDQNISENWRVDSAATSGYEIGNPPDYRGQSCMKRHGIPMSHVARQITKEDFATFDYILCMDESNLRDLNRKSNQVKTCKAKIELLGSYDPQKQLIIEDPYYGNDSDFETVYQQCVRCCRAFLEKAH
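Assay system: LMPTP-A phosphatase enzyme | Input: 0.625 nM enzyme | Also added: Fluorogenic phosphatase substrate OMFP at 400 µM final | Compound dosing: One test concentration per compound, 20 µM, with 3% DMSO overall | Schedule: 50 min enzyme reaction at room temperature, protected from light | Signal: Fluorescence intensity | Benchmarks: no-enzyme and uninhibited controls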
Scp1 inh: Scp-1 phosphatase inhibitors, primary screen, biochemical, colorimetric, uHTS; inhibition, % at 20 µM; actives 0.88% (n = 340,000); Recombinant Scp1, phosphopeptide, malachite green phosphate absorbance; Carboxy-terminal domain RNA polymerase II polypeptide A small phosphatase 1 (Homo …;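 active = inhibition above about 50% at 20 µM, limit read from the data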;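 note: plate controls were DMSO wells with enzyme for no effect and wells lacking enzyme for full effect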
Target sequence (Q9GZU7 76-261 limits assumed): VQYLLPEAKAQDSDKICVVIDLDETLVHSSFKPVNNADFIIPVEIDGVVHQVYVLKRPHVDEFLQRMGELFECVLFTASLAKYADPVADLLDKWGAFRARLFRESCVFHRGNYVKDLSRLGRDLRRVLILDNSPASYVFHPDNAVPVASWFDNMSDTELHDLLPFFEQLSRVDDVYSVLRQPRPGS
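Test system: SCP-1 phosphatase catalytic domain, residues 76-261; measured by: colorimetric phosphate reagent with accelerator and stabiliser, absorbance at 630 nm; timing: enzyme reaction 45 min at room temperature, colour 5 min, stabilisation 30 min; also added: Phosphorylated 17-residue peptide substrate; compound dosing: one concentration, 20 µM, with 1.0% DMSO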
DNMT1 inh: human DNMT1 methyltransferase inhibitors, primary screen, biochemical, molecular beacon, fluorescence, HinP1I cleavage, uHTS. actives 0.83% (n = 360,000). inhibition (reported as % activation of signal), % at 10 µM. AID 588458, 2011; in the data active = inhibition above about 50%
STEP inh: STEP phosphatase inhibitors, primary screen, biochemical, fluorescence intensity, uHTS; inhibition, % at 20 µM; recombinant STEP, OMFP fluorogenic substrate; actives 0.25% (n = 360,000); Tyrosine-protein phosphatase non-receptor type 5 (Homo sapiens), P54829;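 active = inhibition at 20 µM, scaled per plate between control wells, above about 37%, limit read from the data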;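 note: 0% = DMSO with enzyme and substrate and 100% = substrate only without enzyme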
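Material: STEP (striatal-enriched tyrosine phosphatase) enzyme, cell-free | Medium: 50 mM Bis-Tris pH 6.0 with 2.5 mM DTT and 0.005% Tween 20 | Read-out: Percent inhibition scaled to no-enzyme and uninhibited-enzyme controls, plate-pattern corrected | Signal: Fluorescence read at 480 nm ex / 540 nm em | Times: 20 min reaction, room temperature, in the dark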
SUMO1 PPI mod: modulators of SUMO1 protein-protein interactions, primary screen, biochemical, uHTS; SUMO1 binding to a labelled peptide, TR-FRET, 1 h; inhibition, % at 20 µM; actives 0.33% (n = 360,000); in the data active = inhibition above about 37%
Target sequence (P63165 whole entry, looked up): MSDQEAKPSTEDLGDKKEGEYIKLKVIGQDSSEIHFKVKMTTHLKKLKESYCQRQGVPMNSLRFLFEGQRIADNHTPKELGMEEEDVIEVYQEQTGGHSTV
Scp1 confirm: Scp-1 phosphatase inhibitors, retest, confirmation, biochemical, colorimetric, single concentration; recombinant SCP-1 catalytic domain, phosphate release, malachite green absorbance; actives 61% (n = 2,500); inhibition, % at 20 µM; shares compounds with Scp1 inh;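 note: plate controls were DMSO with enzyme for no effect and buffer wells lacking enzyme for full effect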
Scp-1 MG ctr: colorimetric readout interference by compounds, confirmation, artefact control for Scp-1 inhibitor project, biochemical, single concentration. shares compounds with Scp1 inh. Colorimetric interference counterscreen, malachite green absorbance 630 nm. apparent inhibition (interference), % at 20 µM. 2,500 tested, under 10 active;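 note: compounds added after enzyme reaction finished so only phosphate colour detection is probed; plate controls were DMSO wells with completed Scp-1 reaction for no effect and substrate wells lacking enzyme for full effect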
Scp-1 Tm shift: Scp-1 binding by thermal shift, confirmation, orthogonal assay for Scp-1 inhibitor project, biophysical, differential scanning fluorimetry; shares compounds with Scp1 inh; Recombinant SCP1, Sypro Orange thermal shift Tm; thermal shift relative to vanadate control, % at 40 µM; actives 25% (n = 1,500);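 active = substances whose mean melting-temperature shift, as a percentage of the reference inhibitor's shift, reaches about 5.3%, limit read from the data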;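 note: 0% = Tm of DMSO wells and 100% = Tm with sodium orthovanadate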
Starred values were filed as active, the others as inactive; ! = not confirmed by another sample.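 Rule for the calls, unless noted: active = inhibition of at least 30% at 20 µM; inactive = the rest.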

What do the screens show for `CCOC(=O)c1cccc(NC(=O)Cn2cc3c(n2)CCC(C)C3)c1` (stereo unspecified)?
Rpn11 block: -0.8; LMPTP inh: -0.3; Scp1 inh: 67.5*; DNMT1 inh: 0.6; STEP inh: 3.0; SUMO1 PPI mod: 6.5; Scp1 confirm: -1.2; Scp-1 MG ctr: -9.8

What do the screens show for `COc1ccc(N2C(=O)C3C(c4ccc(C(=O)O)cc4)NC(Cc4ccccc4)(C(=O)O)C3C2=O)c([N+](=O)[O-])c1` (stereo unspecified)?
Rpn11 block: -2.8; LMPTP inh: -1.5; Scp1 inh: 24.3; DNMT1 inh: -3.6; STEP inh: 1.6; SUMO1 PPI mod: -19.2

Results for CCOc1ccc(N(CC(=O)Nc2nccs2)S(=O)(=O)c2c(C)[nH]c(=O)[nH]c2=O)cc1 ?
Rpn11 block: 3.0; LMPTP inh: -1.1; Scp1 inh: -1.3; DNMT1 inh: -0.8; STEP inh: -2.9; SUMO1 PPI mod: 14.6

Results for CC(=O)c1c(C)n(C)c2ccc(OC(=O)c3ccc([N+](=O)[O-])cc3)cc12 ?
Rpn11 block: -4.2; LMPTP inh: 0.4; Scp1 inh: 58.9*; DNMT1 inh: 7.1; STEP inh: -0.1; SUMO1 PPI mod: -7.2; Scp1 confirm: -10.5; Scp-1 MG ctr: -14.5

Results for Cc1ccc(CNC(=O)CCSCc2ccccc2C)cc1 ?
Rpn11 block: -1.7; LMPTP inh: 0.3; Scp1 inh: -6.8; DNMT1 inh: 0.6; STEP inh: 1.8; SUMO1 PPI mod: 0.4

What do the screens show for `COc1cc(S(=O)(=O)Nc2ccc(C)cc2)ccc1NC(=O)c1ccncc1`?
Rpn11 block: 8.3; LMPTP inh: -1.2; Scp1 inh: 54.0*; DNMT1 inh: -0.9; STEP inh: -1.5; SUMO1 PPI mod: 5.2; Scp1 confirm: -18.4; Scp-1 MG ctr: -17.5

Results for CCOC(=O)c1c(NC(C)=O)sc(/C(C)=N/Nc2ccc(C(=O)O)cc2)c1C ?
Rpn11 block: -8.5; LMPTP inh: 1.0; Scp1 inh: -5.7; DNMT1 inh: -1.0; STEP inh: 2.3; SUMO1 PPI mod: 3.9

Results for C[C@H](CO)N1C[C@H](C)[C@@H](CN(C)C(=O)Nc2ccc(C(F)(F)F)cc2)Oc2ccc(NC(=O)C3CC3)cc2C1=O ?
Rpn11 block: 6.0; LMPTP inh: 0.6; Scp1 inh: 56.2*; DNMT1 inh: 0.1; STEP inh: 0.9; SUMO1 PPI mod: 1.5; Scp1 confirm: -2.5; Scp-1 MG ctr: -20.6

Results for CN(C)C(=O)c1ccc(OCC(F)(F)F)nc1 ?
Rpn11 block: -2.2; LMPTP inh: -0.8; Scp1 inh: 79.2*; DNMT1 inh: 2.8; STEP inh: -1.8; SUMO1 PPI mod: -1.2; Scp1 confirm: -9.3; Scp-1 MG ctr: -14.7
